MDM2 E3 inh: inhibitors of human Mdm2 E3 ubiquitin ligase | Q00987 | cell-based MDM2 ubiquitination luciferase reporter, 2 h; 0 = plate control, 100 = twice control, blank-subtracted | signal enhancement, % at 5 µM | hit rate 0.11% among 210,000 | AID 1230;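 active = signal enhancement of 30% or more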;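 also: luminescence tracks abundance of the self-degrading MDM2-luciferase fusion protein; higher signal means inhibition of MDM2 E3 ligase activity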
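Test system: stable mammalian line carrying autodegrading MDM2–luciferase fusion reporter; quantity: 2000 cells in each well; times: 4 h cell settling then 2 h compound exposure, 37 °C; detection: luminescence with SteadyLite reagent, 15 min at room temperature; evaluation: percent signal gain over controls, blank-subtracted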
NF-kB expr up: compounds increasing NF-kB expression in human neuronal cells; AID 1239; fold change at 12.5 µM; NF-kB reporter expression; stronger effect = higher value; hit rate 1.6% among 190,000; in the data active = fold change above about 3.3
STAT1 act: STAT1 signaling activation. AID 932. activation (% of control), % at 5.5 µM. hit rate 2.6% among 200,000. NIH 3T3 STAT1-luciferase reporter, IFN-gamma, luminescence; 100% = IFN-gamma alone, no compound;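 active = activation above the screen-wide mean activation plus 3 SD, cut at about 130% in these data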;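 also: raw ratio to IFN-gamma control signal so 100% means no change and 0% no light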
p97 ATPase inh: blocks human p97 ATPase activity | P55072 | recombinant p97 ATPase, Kinase-Glo ATP luminescence, 3 h | inhibition, % at 8 µM | AID 1481 | hit rate 0.42% among 220,000; in the data active = inhibition above about 15%;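 also: 0% = DMSO vehicle and 100% = wells lacking enzyme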
APP 5'UTR act: APP 5'UTR luciferase reporter activation | SH-SY5Y APP 5'UTR luciferase reporter, luminescence; zero percent = DMSO vehicle wells | activation, % at 2 µM | hit rate 1% among 190,000;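 active = activation above a set limit, based on mean plus 3 SD of controls, cut at about 140% in these data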
Wee1 degr inh: human Wee1 degradation inhibition, primary screen | P30291 | HeLa Luc-Wee1K328M stability, luciferase luminescence; 100% = proteasome inhibitor MG132 effect | reporter increase, % at 5 µM | hit rate 1.2% among 220,000;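 active = activation above the mean of all tested compounds plus 3 SD, set per screening run, cut at about 8.8% in these data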;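 also: cells exposed to compound for 20 h before luminescence read; 0% = DMSO alone and 100% = MG132 at 30 µM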
Target sequence (P30291 whole entry K328M): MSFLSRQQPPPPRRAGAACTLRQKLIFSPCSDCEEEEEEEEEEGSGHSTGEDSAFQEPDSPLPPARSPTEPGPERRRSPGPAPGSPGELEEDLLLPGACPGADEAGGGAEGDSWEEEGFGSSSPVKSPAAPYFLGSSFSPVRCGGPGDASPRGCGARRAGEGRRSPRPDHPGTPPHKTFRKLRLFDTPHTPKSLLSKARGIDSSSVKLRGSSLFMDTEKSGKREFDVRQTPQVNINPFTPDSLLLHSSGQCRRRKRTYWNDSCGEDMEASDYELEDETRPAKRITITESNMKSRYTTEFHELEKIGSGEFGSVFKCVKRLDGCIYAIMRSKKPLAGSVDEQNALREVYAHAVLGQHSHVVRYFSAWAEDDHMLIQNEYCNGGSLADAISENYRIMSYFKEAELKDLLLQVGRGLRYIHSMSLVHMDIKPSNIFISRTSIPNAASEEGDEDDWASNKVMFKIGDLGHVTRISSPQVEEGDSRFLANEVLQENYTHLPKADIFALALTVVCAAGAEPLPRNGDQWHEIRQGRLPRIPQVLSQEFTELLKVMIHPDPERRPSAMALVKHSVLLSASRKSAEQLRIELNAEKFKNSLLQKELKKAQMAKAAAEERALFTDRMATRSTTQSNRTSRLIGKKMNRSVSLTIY
Starred values were filed as active, the others as inactive. Sampled rows, rich in hits. Any-hit rate of the full collection: about 4.6%.

Screening Cc1cnc(NC(=O)c2ccc(OCC3CCCO3)cc2)s1 (stereo not drawn) returned MDM2 E3 inh -62, NF-kB expr up 3.9*, STAT1 act 52, p97 ATPase inh -5, APP 5'UTR act 128 and Wee1 degr inh -4.
`CC1CCN(c2nc3ccc(C(=O)O)cc3s2)CC1` gave MDM2 E3 inh -86, NF-kB expr up 6.7*, STAT1 act 26, p97 ATPase inh 5, APP 5'UTR act -46 and Wee1 degr inh -3.
For C/C(=N\Nc1nc(-c2ccccc2)cs1)c1cccs1 the results were MDM2 E3 inh -17, NF-kB expr up 0.64, STAT1 act 145*, p97 ATPase inh 4, APP 5'UTR act 116 and Wee1 degr inh 2.
Screening CCCCCCNCC1OCc2ccccc2CO1 returned MDM2 E3 inh -6, NF-kB expr up 1, STAT1 act 105, p97 ATPase inh 5, APP 5'UTR act -16 and Wee1 degr inh -1.
For CCOC(=O)c1[nH]c2ccc(C)cc2c1N the results were MDM2 E3 inh -9, NF-kB expr up 3.5*, STAT1 act 120, p97 ATPase inh 4, APP 5'UTR act 111 and Wee1 degr inh 6.
Screening N#C/C(=C/c1ccc(N2CCOCC2)o1)c1ccc(Br)cc1 returned MDM2 E3 inh -9, NF-kB expr up 2, STAT1 act 115, p97 ATPase inh -2, APP 5'UTR act -10 and Wee1 degr inh -1.
`O=C(Cn1c(-c2ccccn2)nc2ccccc21)N/N=C/c1cccnc1` gave MDM2 E3 inh -15, p97 ATPase inh -3 and Wee1 degr inh 2.
Screening CCOC(=O)/C(N=Nc1c(C)n(C)n(-c2ccccc2)c1=O)=C(\C)O returned MDM2 E3 inh 2, NF-kB expr up 1, STAT1 act 90, p97 ATPase inh 1, APP 5'UTR act 4 and Wee1 degr inh 8.9*.
`CCOc1ccc(C(=O)Nc2cc(NC(=O)c3ccc(OCC)c(Cl)c3)cc(C(=O)O)c2)cc1Cl` gave MDM2 E3 inh -4, NF-kB expr up 3.7*, STAT1 act 101, p97 ATPase inh 4, APP 5'UTR act 13 and Wee1 degr inh 0.
`CCCCNC(=O)C1CC(c2cccc([N+](=O)[O-])c2)=NO1` (stereo not drawn) gave MDM2 E3 inh -16, NF-kB expr up 3.5*, STAT1 act 140*, p97 ATPase inh 4, APP 5'UTR act 50 and Wee1 degr inh 0.
`Cc1cccc(C(=O)N[C@H](C(=O)Nc2nc3ccccc3[nH]2)C(C)C)c1` gave MDM2 E3 inh -3, NF-kB expr up 1.4, STAT1 act 95, p97 ATPase inh 0, APP 5'UTR act -62 and Wee1 degr inh -1.
For O=C1OC(N2CCN(C(=O)c3ccco3)CC2)c2ccccc21 (stereo not drawn) the results were MDM2 E3 inh -12, NF-kB expr up 0.97, STAT1 act 102, p97 ATPase inh 1, APP 5'UTR act 2 and Wee1 degr inh -1.
COc1ccc2c(c1)CCc1c(C(=O)NCC(C)C)noc1-2 was read as MDM2 E3 inh -37, NF-kB expr up 6.3*, STAT1 act 122, p97 ATPase inh -3, APP 5'UTR act 178* and Wee1 degr inh 1.
For Cn1c(C(=O)Nc2ccccc2)cc2sccc21 the results were MDM2 E3 inh -20, NF-kB expr up 1.6, STAT1 act 112, p97 ATPase inh 3, APP 5'UTR act 32 and Wee1 degr inh 6.
For COc1ccc(/C=C/C(=O)c2ccc(O)cc2)cc1 the results were MDM2 E3 inh -8, NF-kB expr up 2.6, STAT1 act 112, p97 ATPase inh 5, APP 5'UTR act 49 and Wee1 degr inh -1.
COCC[N+]1(C)CCCCC1 was read as MDM2 E3 inh -5, STAT1 act 103, p97 ATPase inh 1, APP 5'UTR act -30 and Wee1 degr inh 2.
CCCn1c(N)c(N2CCCCC2)c(=O)n(CC(=O)Nc2ccc(OC(F)(F)F)cc2)c1=O was read as MDM2 E3 inh -16, NF-kB expr up 1.2, STAT1 act 96, p97 ATPase inh 0, APP 5'UTR act 1 and Wee1 degr inh 0.
`CCOC(=O)C1C(c2ccccc2)N(C)OC1(O)C(F)(F)F` (stereo not drawn) gave MDM2 E3 inh 35*, NF-kB expr up 1.4, STAT1 act 106, p97 ATPase inh 3, APP 5'UTR act 15 and Wee1 degr inh -2.
Cc1ccc(N=C2NC(=O)/C(=C/c3cn(C)c4ccccc34)S2)cc1C was read as MDM2 E3 inh 6, NF-kB expr up 1, STAT1 act 101, p97 ATPase inh -4, APP 5'UTR act -11 and Wee1 degr inh -1.
Screening COc1ccc(/C=C(\C#N)C(=O)OCC(=O)Nc2c(C)cccc2C(C)C)cc1 returned NF-kB expr up 1.2, STAT1 act 101, p97 ATPase inh 6, APP 5'UTR act 12 and Wee1 degr inh 0.
Screening Clc1ccccc1OCc1nnc(-c2ccccc2Br)o1 returned MDM2 E3 inh -8, NF-kB expr up 3.1, STAT1 act 137*, p97 ATPase inh -9, APP 5'UTR act 95 and Wee1 degr inh 0.
Cc1ccccc1C(=O)Nc1ccc2c(c1)OCO2 was read as MDM2 E3 inh -39, NF-kB expr up 4.8*, STAT1 act 107, p97 ATPase inh 3, APP 5'UTR act 177* and Wee1 degr inh 4.
For CCOC(=O)N1CCN(C(=O)CN(C)S(=O)(=O)c2ccc3c(c2)c(=O)n(C)c(=O)n3C)CC1 the results were MDM2 E3 inh -25, NF-kB expr up 1.9, STAT1 act 97, p97 ATPase inh 0, APP 5'UTR act 17 and Wee1 degr inh 2.
CC(C)CC(=O)Nc1ccc(-c2cn3ccsc3n2)cc1 was read as MDM2 E3 inh -39, NF-kB expr up 6.7*, STAT1 act 104, p97 ATPase inh -12, APP 5'UTR act 169* and Wee1 degr inh -1.
For Cc1cc(N2CCN(C(=O)c3ccco3)CC2)n2nc(-c3cccc(Cl)c3)cc2n1 the results were MDM2 E3 inh -16, NF-kB expr up 0.81, STAT1 act 104, p97 ATPase inh 8, APP 5'UTR act -14 and Wee1 degr inh 9.2*.
`Cc1ccc(C(=O)Cn2nnc3ccccc32)cc1C` gave MDM2 E3 inh -3, NF-kB expr up 4.1*, STAT1 act 143*, p97 ATPase inh -1, APP 5'UTR act 119 and Wee1 degr inh 4.
COc1ccc(-c2csc(NC(=O)CC(C)C)n2)cc1 was read as MDM2 E3 inh 4, NF-kB expr up 2.1, STAT1 act 108, p97 ATPase inh -3, APP 5'UTR act 36 and Wee1 degr inh 0.
Screening Cc1ccc(CN2CCCC(CO)(Cc3ccccc3C)C2)s1 (stereo not drawn) returned MDM2 E3 inh 3, STAT1 act 101, p97 ATPase inh -2, APP 5'UTR act 12 and Wee1 degr inh 8.9*.

Assay outcomes as filed in PubChem BioAssay.
